Source: ChEMBL document CHEMBL2163294, “2-(N-Benzyl-N-phenylsulfonamido)alkyl amide derivatives as γ-secretase inhibitors” (Bioorg Med Chem Lett, 2012)

Key:
[1] = Inhibition of gamma-secretase-mediated amyloid beta42 production by GS H4-8 SW1-42 assay
Mus musculus [2] = experiment: Antialzheimer activity in Tg2576 mouse assessed as reduction in plasma amyloid-beta40 level at 200 umol/kg, po measured at 180 mins; type: functional; conditions: 3 h
Outline: (§1)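 Transgenic mice received a single 200 µmol/kg dose. […] Test-compound concentrations in brain and plasma (nM) were measured at the same time point.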

Liver = experiment: Metabolic stability in mouse liver microsomes; type: ADME, Microsome
Mus musculus [3] = experiment: Antialzheimer activity in Tg2576 mouse assessed as reduction in brain amyloid-beta40 level at 200 umol/kg, po measured at 180 mins; type: functional; conditions: 3 h; outline: as §1
[4] = Drug uptake in Tg2576 mouse brain at 200 umol/kg, po measured at 180 mins; type: ADME, organism-based; conditions: read-out: Drug uptake; outline: as §1
[5] = Plasma concentration in Tg2576 mouse at 200 umol/kg, po measured at 180 mins; type: ADME, organism-based; outline: as §1
Liver microsomes = experiment: Metabolic stability in human liver microsomes; type: ADME, Microsome
[6] = Inhibition of gamma-secretase
Gamma-secretase = experiment: Inhibition of human gamma-secretase expressed in IMR32 cell membranes using MBPC-125 Swedish as substrate assessed as inhibition of amyloid beta40 production after 2 hrs by ELISA; conditions: imr-32

IC50 ([1]; read-out: IC50)	Structure (SMILES)	also measured
4.9 nM	CC(C)C[C@H](C(N)=O)N(CCCCCCn1ccnc1)S(=O)(=O)c1ccc(Cl)cc1	–
0.44 nM	CC(C)C[C@H](C(N)=O)N(Cc1ccc(F)c(F)c1)S(=O)(=O)c1ccc(Cl)cc1	–
1100 nM	COc1ccc(CN([C@H](CC(C)C)C(=O)N(C)C)S(=O)(=O)c2ccc(Cl)cc2)cc1	–
–	COc1ccc(CN(C(=O)c2ccc(Cl)cc2)[C@H](CC(C)C)C(N)=O)cc1F	IC50 [1]: Not Active
0.69 nM	CC(C)C[C@H](C(N)=O)N(Cc1ccc(OC(F)(F)F)cc1)S(=O)(=O)c1ccc(Cl)cc1	–
0.39 nM	CC(C)C[C@H](C(N)=O)N(Cc1ccc(C(F)(F)F)cc1)S(=O)(=O)c1ccc(Cl)cc1	–
0.52 nM	CCC[C@H](C(N)=O)N(Cc1ccc(OC)c(F)c1)S(=O)(=O)c1ccc(Cl)cc1	inhibition in vivo at 200 µmol/kg (Mus musculus [2]): 41%; Stability (Liver): 0.3 nmol/min/mg; inhibition in vivo at 200 µmol/kg (Mus musculus [3]): 72%; concentration at 3 h [4]: 380 nM; concentration at 3 h [5]: 840 nM; Stability (Liver microsomes): 0.3 nmol/min/mg
0.94 nM	N#Cc1ccc(CN([C@H](CC2CC2)C(N)=O)S(=O)(=O)c2ccc(Cl)cc2)cc1	inhibition in vivo at 200 µmol/kg (Mus musculus [2]): 81%; Stability (Liver): 0.17 nmol/min/mg; inhibition in vivo at 200 µmol/kg (Mus musculus [3]): 75%; concentration at 3 h [4]: 2800 nM; concentration at 3 h [5]: 8600 nM; Stability (Liver microsomes): 0.16 nmol/min/mg
1.4 nM	COc1ccc(CN([C@@H](C(N)=O)C(C)C)S(=O)(=O)c2ccc(Cl)cc2)cc1F	–
315 nM	COc1ccc(CN([C@@H](CC(C)C)C(N)=O)S(=O)(=O)c2ccc(Cl)cc2)cc1	–
9.9 nM	CC(C)C[C@H](C(N)=O)N(CCCCN1CCOCC1)S(=O)(=O)c1ccc(Cl)cc1	–
0.35 nM	CC(C)C[C@H](C(N)=O)N(Cc1ccccc1)S(=O)(=O)c1ccc(Cl)cc1	–
0.26 nM	COc1ccc(CN([C@H](CC(C)C)C(N)=O)S(=O)(=O)c2ccc(F)cc2)cc1F	–
110 nM	CC(C)C[C@H](C(=O)NN)N(Cc1ccc(C(F)(F)F)cc1)S(=O)(=O)c1ccc(Cl)cc1	–
2.6 nM	CCC[C@H](C(N)=O)N(Cc1ccc(C#N)cc1)S(=O)(=O)c1ccc(Cl)cc1	–
0.43 nM	CC(C)C[C@H](C(N)=O)N(Cc1ccc(F)cc1)S(=O)(=O)c1ccc(Cl)cc1	–
4.2 nM	CC(C)C[C@H](C(N)=O)N(CCSC(C)(C)C)S(=O)(=O)c1ccc(Cl)cc1	–
160 nM	COc1ccc(CN([C@H](CC(C)C)C(=O)N(C)OC)S(=O)(=O)c2ccc(Cl)cc2)cc1	–
0.68 nM	NC(=O)[C@@H](CC1CC1)N(Cc1ccc(C(F)(F)F)cc1)S(=O)(=O)c1ccc(Cl)cc1	inhibition in vivo at 200 µmol/kg (Mus musculus [2]): 65%; Stability (Liver): 0.27 nmol/min/mg; inhibition in vivo at 200 µmol/kg (Mus musculus [3]): 78%; concentration at 3 h [4]: 6300 nM; concentration at 3 h [5]: 3600 nM; Stability (Liver microsomes): 0.23 nmol/min/mg
19 nM	COc1ccc(CN([C@H](CC(C)C)C(=O)NO)S(=O)(=O)c2ccc(Cl)cc2)cc1F	–
0.27 nM	CC(C)C[C@H](C(N)=O)N(Cc1ccc(N(C)C)cc1)S(=O)(=O)c1ccc(Cl)cc1	–

IC50 ([1]; read-out: IC50)	Structure (SMILES)	also measured
7 nM	COc1ccc(CN([C@H](CC(C)C)C(N)=O)S(=O)(=O)c2cccc(Cl)c2)cc1F	–
1 nM	CCCC[C@H](C(N)=O)N(Cc1ccc(C#N)cc1)S(=O)(=O)c1ccc(Cl)cc1	–
2200 nM	COc1ccc(CN([C@H](CC(C)C)c2nc(C)no2)S(=O)(=O)c2ccc(Cl)cc2)cc1	–
0.58 nM	CC(C)C[C@H](C(N)=O)N(Cc1ccc(C(C)C)cc1)S(=O)(=O)c1ccc(Cl)cc1	–
2.3 nM	CCN([C@H](CC(C)C)C(N)=O)S(=O)(=O)c1ccc(Cl)cc1	–
7.7 nM	CC(C)C[C@H](C(N)=O)N(Cc1ccc(CN(C)C)cc1)S(=O)(=O)c1ccc(Cl)cc1	–
4300 nM	CS(=O)(=O)CC[C@H](C(N)=O)N(Cc1ccc(C#N)cc1)S(=O)(=O)c1ccc(Cl)cc1	–
17 nM	CC(C)C[C@H](C(N)=O)N(CC1CCN(Cc2ccccc2)CC1)S(=O)(=O)c1ccc(Cl)cc1	–
0.35 nM	C=CC[C@H](C(N)=O)N(Cc1ccc(OC)c(F)c1)S(=O)(=O)c1ccc(Cl)cc1	–
19 nM	CSCC[C@H](C(N)=O)N(Cc1ccc(C#N)cc1)S(=O)(=O)c1ccc(Cl)cc1	–
0.67 nM	CC(C)C[C@H](C(N)=O)N(Cc1ccc(C#N)cc1)S(=O)(=O)c1ccc(Cl)cc1	–
4.4 nM	CC[C@H](C(N)=O)N(Cc1ccc(C#N)cc1)S(=O)(=O)c1ccc(Cl)cc1	–
–	NC(=O)[C@@H](CCC(F)(F)F)N(Cc1ccc(-c2ncon2)cc1F)S(=O)(=O)c1ccc(Cl)cc1	IC50 [6]: 0.3 nM
0.45 nM	COc1ccc(CN([C@H](CC(C)C)C(N)=O)S(=O)(=O)c2ccc(C)cc2)cc1F	–
380 nM	CNC(=O)[C@@H](CC(C)C)N(Cc1ccc(OC)cc1)S(=O)(=O)c1ccc(Cl)cc1	–
1200 nM	COc1ccc(CN([C@H](CC(C)C)c2nc(C)ns2)S(=O)(=O)c2ccc(Cl)cc2)cc1	–
0.62 nM	CC(C)C[C@H](C(N)=O)N(Cc1cc(F)cc(F)c1)S(=O)(=O)c1ccc(Cl)cc1	–
53 nM	COc1ccc(CN([C@H](CC(C)C)C(=O)NN)S(=O)(=O)c2ccc(Cl)cc2)cc1	–
0.35 nM	CC(C)C[C@H](C(N)=O)N(Cc1ccc(CCl)cc1)S(=O)(=O)c1ccc(Cl)cc1	–
2.7 nM	CC(C)C[C@H](C(N)=O)N(Cc1ccc(C#N)cc1)S(=O)(=O)c1ccc(F)cc1	–
54 nM	CC(C)(C)C(=O)C[C@H](C(N)=O)N(Cc1ccc(C#N)cc1)S(=O)(=O)c1ccc(Cl)cc1	–

IC50 ([1]; read-out: IC50)	Structure (SMILES)	also measured
0.15 nM	COc1ccc(CN([C@H](CC(C)C)C(N)=O)S(=O)(=O)c2ccc(Cl)cc2)cc1F	–
0.59 nM	COc1cccc(CN([C@H](CC(C)C)C(N)=O)S(=O)(=O)c2ccc(Cl)cc2)c1	–
5.3 nM	COc1ccc(CN([C@H](C)C(N)=O)S(=O)(=O)c2ccc(Cl)cc2)cc1F	–
0.41 nM	CC(C)C[C@H](C(N)=O)N(CCCc1ccccc1)S(=O)(=O)c1ccc(Cl)cc1	–
1100 nM	COc1ccc(CN(C(=O)Nc2ccccc2)[C@H](CC(C)C)C(N)=O)cc1F	–
1800 nM	C[S+]([O-])CC[C@H](C(N)=O)N(Cc1ccc(C#N)cc1)S(=O)(=O)c1ccc(Cl)cc1 (stereo not given in full)	–
390 nM	COc1ccc(CN([C@H](Cc2ccccc2)C(N)=O)S(=O)(=O)c2ccc(Cl)cc2)cc1	–
–	COc1ccc(CN([C@@H]2CCCCNC2=O)S(=O)(=O)c2ccc(Cl)cc2)cc1	inhibition in vivo at 200 µmol/kg (Mus musculus [2]): 47%; Stability (Liver): 0.22 nmol/min/mg; inhibition in vivo at 200 µmol/kg (Mus musculus [3]): 49%; concentration at 3 h [4]: 2200 nM; concentration at 3 h [5]: 280 nM; Stability (Liver microsomes): 0.23 nmol/min/mg
–	COc1ccc(CN([C@H](CC(C)C)C(N)=O)S(=O)(=O)c2ccc(Cl)cc2)cc1	IC50 (Gamma-secretase): 0.19 nM
2.8 nM	Cc1ccc(S(=O)(=O)N(Cc2ccc(C#N)cc2)[C@H](CC(C)C)C(N)=O)cc1	–
2000 nM	COc1ccc(CN(CC(N)=O)S(=O)(=O)c2ccc(Cl)cc2)cc1F	–
220 nM	COc1ccc(CN([C@H](CC(C)C)C(=O)O)S(=O)(=O)c2ccc(Cl)cc2)cc1F	–
1.7 nM	COc1ccc(CN([C@H](CC(C)C)C(N)=O)S(=O)(=O)c2ccccc2)cc1F	–
3.5 nM	CC(C)C[C@H](C(N)=O)N(CCCCCCN1CCOCC1)S(=O)(=O)c1ccc(Cl)cc1	–
0.79 nM	CC(C)C[C@H](C(N)=O)N(CC1CCCCC1)S(=O)(=O)c1ccc(Cl)cc1	–
23 nM	COc1ccccc1CN([C@H](CC(C)C)C(N)=O)S(=O)(=O)c1ccc(Cl)cc1	–
48 nM	COC[C@H](C(N)=O)N(Cc1ccc(C#N)cc1)S(=O)(=O)c1ccc(Cl)cc1	–
0.27 nM	COc1ccc(CN([C@H](CC(C)C)C(N)=O)S(=O)(=O)c2ccc(C(F)(F)F)cc2)cc1F	–
0.39 nM	CC(C)C[C@H](C(N)=O)N(Cc1ccc(C(C)(C)C)cc1)S(=O)(=O)c1ccc(Cl)cc1	–
9.2 nM	COc1ccc(CN([C@H](CC(C)C)C(N)=O)S(=O)(=O)c2cccc(C)c2)cc1F	–
